The source of these data is publication PMC6544531 (Nature chemistry, 2019).

“Also recorded” adds a separate entry of the source.

The subject of data set [1] is farnesylated substrates (YnF labeling) in EA.hy926 cells. It counts as cell-based, human. To be noted: for mean in-cell IC50 response (YnF labeling of farnesylated substrates): 10 µM YnF, 1 h inhibitor pre-incubation + 8 h. In a few lines:
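EA.hy926 endothelial cells labeled with alkyne prenyl probe alongside increasing concentrations of prenyl transferase inhibitor. Lysates were spiked with a heavy SILAC standard, a lysate dual-labeled with 13C615N4-Arg/13C615N2-Lys (R10K8) plus the same probe. Probe-labeled proteins were quantified against this standard by spike-in SILAC chemical proteomics, giving dose-response curves per farnesylated substrate.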

Data set [2] deals with FTase (Rattus norvegicus, UniProt Q02293+Q04631). To be noted: read-out: IC50 (weak FTI); cited from earlier work.
The test system of data set [3] is EA.hy926 cells. In words: Cell toxicity observed during cell treatment. Format: cell-based, human. To be noted: data not shown.
In data set [4] the test system is YnGG labeling of farnesylated substrates in EA.hy926 cells. Format: cell-based, human. Summed up:
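Human EA.hy926 cells given an FTase inhibitor over a range of concentrations and labeled with YnF or YnGG in parallel. Probe incorporation was quantified proteome-wide by spike-in SILAC chemical proteomics. Changes in the YnF/YnGG incorporation ratio were compared with loss of YnF labeling across concentrations. Points are mean of n=3 ± standard deviation.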

Sequence of FTase (Q02293 whole entry, one chain of several): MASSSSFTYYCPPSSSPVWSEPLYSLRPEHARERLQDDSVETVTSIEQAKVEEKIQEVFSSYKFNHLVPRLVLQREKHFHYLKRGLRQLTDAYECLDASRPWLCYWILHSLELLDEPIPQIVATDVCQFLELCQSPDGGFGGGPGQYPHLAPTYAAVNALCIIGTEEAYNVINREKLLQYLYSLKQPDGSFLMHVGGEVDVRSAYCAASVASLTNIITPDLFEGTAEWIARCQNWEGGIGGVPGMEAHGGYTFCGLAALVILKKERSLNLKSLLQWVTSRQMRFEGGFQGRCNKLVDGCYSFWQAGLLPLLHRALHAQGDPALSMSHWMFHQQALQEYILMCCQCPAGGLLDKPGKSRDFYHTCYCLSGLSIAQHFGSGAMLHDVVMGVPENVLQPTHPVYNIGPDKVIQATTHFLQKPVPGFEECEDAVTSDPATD

Take `COC(=O)[C@H](CCSC)NC(=O)c1ccc(NC[C@@H](N)CS)cc1-c1ccccc1` [FTI-277]: in data set [1], the “selectivity at the whole proteome level” value was “excellent selectivity” and the “mean in-cell IC50 response (YnF labeling of farnesylated substrates)” value was “micromolar”.

For orientation: IC50 means the point on the concentration scale where inhibition reaches its midpoint. Regarding `CCCC[C@@H](C)/C=C(C)/C=C(\C)C(=O)NC1=C[C@@](O)(/C=C/C=C/C=C/C(=O)NC2=C(O)CCC2=O)[C@@H]2O[C@@H]2C1=O` [Manumycin A], in data set [2], the IC50 was 5 µM. Moreover, in data set [3], the “concentration above which acute cell toxicity was evident” value was above 10 µM. In addition, in data set [1] (up to the highest concentration tested (10 µM)), the “impact on farnesylation (YnF labeling)” value is listed as “no evidence that Manumycin A impacted farnesylation; also recorded: insensitive”.

Consider `Cn1cncc1[C@@](N)(c1ccc(Cl)cc1)c1ccc2c(c1)c(-c1cccc(Cl)c1)cc(=O)n2C` [Tipifarnib], for which the “concentration of maximum increase in YnGG labeling of KRAS” value in data set [4] (KRAS) was determined as 10 nM. Also, in data set [4] (NRAS), the “concentration of maximum increase in YnGG labeling of NRAS” value is recorded as 5 nM. The “concentration of maximum increase in YnGG labeling of RRAS2” value in data set [4] (RRAS2) was 1 nM. Besides, in data set [1], the “selectivity at the whole proteome level” value was “excellent selectivity” and the “mean in-cell IC50 response (YnF labeling of farnesylated substrates)” value is given as “low nanomolar”.
